Data on 2 compounds can be found in ChEMBL document CHEMBL1152867, “Targeting QseC signaling and virulence for antibiotic development” (Science, 2008).

This test deals with Escherichia coli. The test can be described thus: Inhibition of [3H]norepinephrine binding to Escherichia coli Qsec by liposome-based scintillation counting assay. The method, boiled down:
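Liposomes reconstituted with QseC were loaded with tritiated norepinephrine (5 μM) by freeze-thaw in liquid N2 and held 10 min at room temperature, so unbound signal could diffuse out. They were pelleted at 12,000g for 5 min and counted for tritium. Counts were normalized to liposomes loaded with 5 μM tyrosine. Compound was tested at 5 pM and 5 fM.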

Active and inactive are the calls of the source. No cut-off for these calls is given here.

For `Cc1ccc(N(CC2=NCCN2)c2cccc(O)c2)cc1`, the outcome was Active. Then `CC(C)NCC(O)COc1cccc2ccccc12` (configuration not stated), with “inactive”.
